# High-throughput results (PubChem BioAssay)
# KCNQ1 pot = human KCNQ1 channel potentiation or activation; P51787; CHO-K1 KCNQ1, thallium flux FluxOR fluorescence; hits give high values; B-score at 10 µM; actives 0.35% (n = 310,000);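 active means fluorescence ratio B-score, a plate-corrected score, at least three library SD, with initial intensity B-score within 5 SD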
#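 Doses: Single concentration per compound, DMSO matched to controls | Test system: KCNQ1-transfected CHO-K1 cells | Timing: 90 min dye loading and 20 min compound exposure, both at room temperature | Measured by: Kinetic FluxOR thallium fluorescence, 10-s 1-Hz baseline, 110-s post-stimulus read | Medium: Assay buffer with matched DMSO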
# KCNK3 inh = human KCNK3 channel inhibition, primary screen. O14649. CHO-KCNK3 thallium flux, FluxOR fluorescence; hits give low values. B-score at 10 µM. actives 0.84% (n = 340,000);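 active means B-score under library mean minus 4 SD, starting fluorescence ratio at most library mean plus 5 SD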;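 further: more negative B-score means stronger inhibition of thallium flux through KCNK3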
# KCNK9 block = inhibitors of human KCNK9 two-pore domain potassium channel; AID 488922; HEK293 KCNK9, FluxOR thallium flux fluorescence; hits give low values; B-score at 10 µM; Q9NPC2; actives 1.2% (n = 310,000);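 active means ratio B-score over 3 SD below the library mean, with starting fluorescence within 5 SD of its mean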;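 further: negative B-score means less thallium flux so channel inhibition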
# hERG rescue = shields human hERG channel from block by proarrhythmic agents. activation (rescue from dofetilide block), less the hit threshold, % at 10 µM. actives 0.51% (n = 310,000). Q12809. CHO-hERG, FluxOR thallium flux, dofetilide IC70 present;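 active means activation above the mean of controls blocked by dofetilide plus 5 SD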;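 further: thallium influx through hERG after potassium depolarization seen as dye fluorescence rise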
# KCNQ1 inh = blocks the human KCNQ1 potassium channel; P51787; CHO-K1 KCNQ1, FluxOR thallium flux fluorescence; hits give high values; B-score at 10 µM; actives 1.3% (n = 310,000); AID 2642;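 active means compounds whose thallium flux B-score, printed positive for inhibition, exceeds three library SD while starting fluorescence stays within three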;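 further: channel opened by potassium depolarization with thallium stimulus after 20 min compound exposure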
# KCNK9 inh conf = confirmation of human KCNK9 potassium channel inhibitors; actives 43% (n = 4,900); shares compounds with KCNK9 block; AID 492992; inhibition, % at 10 µM; HEK293 KCNK9 cells, FluxOR thallium flux fluorescence;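 active means thallium signal inhibited by more than 5 SD of the compound-free buffer control wells, on both duplicate plates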
# Kir21 sel = mouse Kir2.1 off-target activity of KCNK9 modulators; Kir2.1 cells, FluxOR thallium flux fluorescence; actives 4% (n = 4,900); AID 492993; inhibition, % at 10 µM; shares compounds with KCNK9 block;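 active means thallium signal drop more than 5 SD beyond the mean of the no-compound control wells, seen in both duplicate plates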;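 further: signal is fluorescence rise after thallium addition divided by baseline fluorescence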
# Target sequence (P35561 whole entry, looked up): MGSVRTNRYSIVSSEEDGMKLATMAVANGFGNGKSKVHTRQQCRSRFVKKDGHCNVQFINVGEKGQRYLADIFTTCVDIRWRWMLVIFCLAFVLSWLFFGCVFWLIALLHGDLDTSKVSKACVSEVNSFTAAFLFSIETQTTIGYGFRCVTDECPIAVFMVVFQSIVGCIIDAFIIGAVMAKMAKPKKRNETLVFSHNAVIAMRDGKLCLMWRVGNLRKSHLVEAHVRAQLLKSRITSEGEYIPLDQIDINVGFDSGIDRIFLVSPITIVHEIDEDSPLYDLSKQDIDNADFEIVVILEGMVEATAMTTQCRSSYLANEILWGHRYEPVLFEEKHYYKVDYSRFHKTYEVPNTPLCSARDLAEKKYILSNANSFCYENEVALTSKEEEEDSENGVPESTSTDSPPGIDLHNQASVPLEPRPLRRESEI
# HEK293 Tl ctr = second check of KCNK9 modulator effects in non-induced HEK293 cells; actives 40% (n = 4,900); inhibition, % at 10 µM; shares compounds with KCNK9 block; FluxOR thallium flux;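 active means thallium signal drop beyond 5 SD of the untreated control mean, on both duplicate plates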
# Numbers stand for hits; . = inactive; / = no result given. Most compounds without a hit are left out; they make up all but 3.1% or so of the library.
SMILES,KCNQ1 pot,KCNK3 inh,KCNK9 block,hERG rescue,KCNQ1 inh,KCNK9 inh conf,Kir21 sel,HEK293 Tl ctr
CC(C)COc1ccc(C(=O)N(CC(=O)Nc2ccccc2C(F)(F)F)Cc2ccco2)cc1,.,.,.,.,.,.,.,.
O=C(NCCC1=CCCCC1)c1ccc(Cl)c(S(=O)(=O)N2CCCCC2)c1,.,.,.,.,.,.,.,.
O=S(=O)(c1ccccc1Oc1ccc(Cl)cc1Cl)N1CCCCC1,.,.,-9.9,.,.,45%,.,.
CCOc1ccc(S(=O)(=O)NCCC(=O)N(CC)CC(=O)Nc2c(F)cccc2F)cc1,.,.,.,.,.,/,/,/
COc1cc2ccc(=O)oc2c(CC=C(C)C)c1OC,.,.,.,.,.,/,/,/
O=[N+]([O-])c1cccc(-c2ccc(CN3CCCCC3)o2)c1,.,.,.,.,.,/,/,/
CC(C)(C)c1ccc(C(=O)N2CCC(C(=O)c3ccccc3)CC2)cc1,.,.,.,.,.,/,/,/
COc1ccc2cc(C(=O)C3CCCN(C(=O)CCc4ccccn4)C3)ccc2c1 (configuration not stated),.,.,.,.,.,.,.,.
CC(C)Cn1c(=S)[nH]c2ccccc2c1=O,.,.,.,.,.,/,/,/
CCc1ccc(CN(C)Cc2nc(-c3cccc(Cl)c3)no2)nc1,.,.,.,.,.,/,/,/
Cc1ccc(SCCNC(=O)/C=C/c2cccc([N+](=O)[O-])c2)cc1,.,.,.,.,.,.,.,.
Cn1c(=O)c(=O)n(C)c2cc(S(=O)(=O)N3CCCC3C(=O)NCc3cccnc3)ccc21 (configuration not stated),.,.,.,.,.,/,/,/
COc1cccc(N2CC(NS(=O)(=O)c3cccnc3)CC2=O)c1 (configuration not stated),.,.,.,.,.,/,/,/
Cc1ccc2c(CN3CCCCC3)cc(=O)oc2c1C,.,.,.,.,.,.,.,.
N#Cc1nnn(-c2ccc(Cl)cc2)c1N,.,.,.,.,.,/,/,/
S=c1[nH]nc(-c2cccc(Cl)c2)n1/N=C/c1ccc(-c2ccccc2Br)o1,.,.,.,.,.,/,/,/
O=C(NCCC1=CCCCC1)c1ccc(Cl)c(S(=O)(=O)N2CCOCC2)c1,.,.,.,.,.,/,/,/
c1ccc(C2CCC3(CC2)Oc2ccccc2C2CC(c4cccnc4)=NN23)cc1 (configuration not stated),.,/,-9.3,.,.,50%,.,41%
Cc1c(CCC(=O)O)c(=O)oc2cc3oc4c(c3cc12)CCCC4,.,.,.,.,.,.,.,.
COc1ccc(S(=O)(=O)Nc2ccccc2)cc1,.,.,.,.,.,/,/,/
COc1ccc(C2Nc3ccccc3C(=O)N2Cc2ccco2)cc1COc1ccc(F)cc1 (configuration not stated),.,.,-9,.,.,35%,.,36%
COc1cccc(-c2nn(-c3ccccc3)cc2C(=O)O)c1,.,.,.,.,.,/,/,/
Cc1nn(C)c(C(=O)N/N=C/c2ccc(-c3ccccc3)cc2)c1Cl,.,.,.,.,.,/,/,/
c1ccc(-c2csc3ncnc(N4CCOCC4)c23)cc1,.,.,.,.,.,/,/,/
O=C(Nc1ccccc1)Nc1ccc(Br)cc1F,.,.,.,.,.,/,/,/
SMILES,KCNQ1 pot,KCNK3 inh,KCNK9 block,hERG rescue,KCNQ1 inh,KCNK9 inh conf,Kir21 sel,HEK293 Tl ctr
CCOc1ccc2[nH]c(=O)c(CN(Cc3cccs3)Cc3nnnn3C(C)(C)CC)cc2c1,.,-9.9,-9.7,.,.,34%,.,.
COc1c(C)cc(C(=O)C2CCCN(C(=O)c3cccc(-n4cccn4)c3)C2)cc1C (configuration not stated),.,.,.,.,.,.,.,.
CS(=O)(=O)N1CCN(c2ccccc2NC(=S)NC(=O)c2cccs2)CC1,.,.,.,.,.,/,/,/
COc1ccc(OC)c(C(=O)NC(CC(N)=O)c2ccc(N3CCC(Cc4ccccc4)CC3)c([N+](=O)[O-])c2)c1 (configuration not stated),.,.,-11,.,.,55%,.,.
COc1ccccc1N1CCN(C(=O)c2oc3cc(C)cc(C)c3c2C)CC1,.,.,.,.,.,.,.,.
COc1ccc2oc(=O)c(-c3csc(Nc4cccc(O)c4)n3)cc2c1,.,.,-15,.,11,65.5%,.,28.5%
COc1ccc(CC2(C)OC(c3ccc(C)cc3)=NN2C(C)=O)cc1 (configuration not stated),.,.,.,.,.,.,.,.
Cc1ccc(CN2CCSc3ccc(C(=O)NC4CCCC4)cc32)cc1,.,.,-11,.,.,52%,.,31%
Cc1cc(C)nc(N/C(=N\S(=O)(=O)Cc2ccccc2)Nc2ccccc2Br)n1,.,.,-9.4,.,.,40%,.,.
CCOc1ccc(-c2cc(NC(=O)c3c(F)cccc3F)c(C(=O)O)s2)cc1,.,.,.,.,.,.,.,.
COC1CCCCC1Nc1cccc(SC)c1 (configuration not stated),.,.,.,.,.,.,.,.
O=C(Nc1nc(-c2cc3ccccc3oc2=O)cs1)c1ccc(Br)o1,.,.,-9.9,.,.,26%,.,.
CC1Nc2ncnc(N3CCc4ccccc4C3)c2N(Cc2ccc(Cl)cc2)C1=O (configuration not stated),.,.,-10.7,.,.,34.5%,.,29.5%
Cc1ccc(Cl)c(OCCCN(C)Cc2ccccc2)c1,.,.,.,.,.,.,.,.
Cc1sc2nc(SCc3ccc(C(=O)O)cc3)n(Cc3ccco3)c(=O)c2c1C,.,.,.,.,.,.,.,.
N#C/C(=C/c1ccc(N2CCOCC2)o1)c1ccc(Cl)cc1,.,.,-10,.,.,74%,38%,80%
CC(=O)Nc1ccc(-n2nnnc2SCC(=O)Nc2cccc(NC(=O)c3ccco3)c2)cc1,.,.,.,.,.,/,/,/
CC(=O)c1ccc(OCc2cc(C(=O)N3CCC(Oc4ccccc4C)CC3)no2)cc1,.,.,.,.,.,/,/,/
c1ccc(Cc2nnc(Sc3ccccc3)c3ccccc23)cc1,.,.,-8.5,.,.,46%,.,37%
